From ChEMBL document CHEMBL4725371, “A Novel Redox Modulator Induces a GPX4-Mediated Cell Death That Is Dependent on Iron and Reactive Oxygen Species” (J Med Chem, 2020)
The source made the active and inactive calls. No cut-off for these calls is given here.

Legend:
[1] = system: BXPC-3; experiment: Cytotoxicity against human BXPC-3 cells measured after 72 hrs by MTT assay; assay type: functional, cell-based; conditions: BXPC-3, 72 h
Procedure, shortened: (§1)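 Cells were kept in RPMI 1640 with 10% FBS at 37 °C, 5% CO₂, under 35 passages. Cells were seeded, attached overnight and treated with compound or DMSO for 72 h. MTT was added at 0.3 mg/mL for 3 h, then dissolved in DMSO and read as absorbance at 570 nm. IC50 was fitted from the curve. Values are mean ± sd of three independent experiments.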

[2] = system: MIA PaCa-2; experiment: Cytotoxicity against human MIA PaCa-2 cells measured after 72 hrs by MTT assay; assay type: functional, cell-based; conditions: MIA PaCa-2, 72 h; procedure, shortened: as §1
[3] = system: PANC-1; experiment: Cytotoxicity against human PANC-1 cells measured after 72 hrs by MTT assay; assay type: functional, cell-based; conditions: PANC-1, 72 h; procedure, shortened: as §1
[4] = Drug level in mouse plasma treated with QD394 at 500 uM measured after 0.5 hrs by LC-MS/MS analysis
[5] = system: MIA PaCa-2; experiment: Induction of ferroptosis in human MIA PaCa-2 cells assessed as increase in lipid peroxidation at 0.5 uM measured after 24 hrs by C11-BODIPY dye based fluorescence assay; assay type: functional, cell-based
Procedure, shortened: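 MIA PaCa-2 cells were treated for the set time, then given 10 μM C11-BODIPY for 30 min at 37 °C and washed. Fluorescence was read at 581/591 nm (reduced dye) and 488/510 nm (oxidized dye). The intensity ratio was compared by unpaired t-test.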

[6] = system: MIA PaCa-2; experiment: Inhibition glutathione synthesis in human MIA PaCa-2 cells at 1 to 2 uM measured after 2 to 4 hrs by GSH/GSSG-glo assay; assay type: functional, cell-based; conditions: dose microM 1-2, time hrs 2-4
Procedure, shortened: (§2)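 GSH/GSSG-Glo luminescent assay: 15,000–20,000 MIA PaCa-2 cells per well, attached overnight, treated 2 h and 4 h. Cells were lysed with total or oxidized glutathione reagent, then luciferin generation (30 min, room temperature) and detection reagents added. Luminescence was read after 15 min. Ratio was computed from net RLU as (total − GSSG)/(GSSG/2).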

[7] = system: MIA PaCa-2; experiment: Down regulation of PNPT1 expression in human MIA PaCa-2 cells at 3 times IC50 measured after 4 hrs in presence of NQO1 inhibitor dicoumarol by proteomics analysis; assay type: functional, cell-based
[8] = system: MIA PaCa-2; experiment: Induction of reactive oxygen species in human MIA PaCa-2 cells assessed as reduction in GSH to GSSG ratio at 1 to 2 uM measured after 2 to 4 hrs by GSH/GSSG-glo assay; assay type: functional, cell-based; conditions: dose microM 1-2, time hrs 2-4; procedure, shortened: as §2
[9] = system: MIA PaCa-2; experiment: Down regulation of LRPPRC expression in human MIA PaCa-2 cells at 3 times IC50 measured after 4 hrs in presence of NAC by proteomics analysis; assay type: functional, cell-based
[10] = system: MIA PaCa-2; experiment: Down regulation of PNPT1 expression in human MIA PaCa-2 cells at 3 times IC50 measured after 4 hrs in presence of NAC by proteomics analysis; assay type: functional, cell-based
[11] = system: MIA PaCa-2; experiment: Down regulation of LRPPRC expression in human MIA PaCa-2 cells at 3 times IC50 measured after 4 hrs in presence of NQO1 inhibitor dicoumarol by proteomics analysis; assay type: functional, cell-based
[12] = system: PANC-1; experiment: Down regulation of PNPT1 expression in human PANC-1 cells at 3 times IC50 measured after 1 to 24 hrs by proteomics analysis; assay type: functional, cell-based; conditions: time hrs 1-24
[13] = system: MIA PaCa-2; experiment: Down regulation of PNPT1 expression in human MIA PaCa-2 cells at 3 times IC50 measured after 4 hrs by proteomics analysis; assay type: functional, cell-based
[14] = system: MIA PaCa-2; experiment: Inhibition of colony formation in human MIA PaCa-2 cells at 0.6 uM measured after 7 to 9 days in presence of necroptosis inhibitor necrostatin-1 by crystal violet staining based assay; assay type: functional, cell-based; conditions: time day 7-9
Procedure, shortened: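 Cells seeded overnight in 96-well plates at 300 cells/well (MIA PaCa-2) or 600 cells/well (BxPC-3), in RPMI 1640 with 10% FBS. Inhibitor added 1 h before compound, then continuous exposure for 7–9 days until control wells were 80–90% confluent. Stained with 0.05% crystal violet for 30 min, imaged after overnight drying and quantified.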

[15] = system: MIA PaCa-2; experiment: Down regulation of LRPPRC expression in human MIA PaCa-2 cells at 3 times IC50 measured after 4 hrs by proteomics analysis; assay type: functional, cell-based
[16] = system: PANC-1; experiment: Down regulation of LRPPRC expression in human PANC-1 cells at 3 times IC50 measured after 1 to 24 hrs by proteomics analysis; assay type: functional, cell-based; conditions: time hrs 1-24

| Structure (SMILES) | IC50 [1] [nM] | IC50 [2] [nM] | IC50 [3] [nM] | further results |
| --- | --- | --- | --- | --- |
| CCc1ccc(-c2ccc(NC3=CC(=O)c4ncncc4C3=O)cc2)cc1 | 1600 | 1500 | 2300 | – |
| CN1C(O)CN(c2ccc(NC3=CC(=O)c4ncncc4C3=O)cc2)CC1O (configuration not stated) | – | – | – | Drug uptake [4]: Active |
| O=C1C(Nc2ccc(-c3ccc(Cl)cc3)cc2)=CC(=O)c2ncncc21 | 10100 | 9700 | 4400 | – |
| O=C1C(Nc2ccc(-c3ccccn3)cc2)=CC(=O)c2ncncc21 | 2700 | 2000 | 800 | – |
| COC(=O)c1ccc([C@H]2c3[nH]c4ccccc4c3C[C@H](C(=O)OC)N2C(=O)CCl)cc1 | – | – | – | Activity [5]: Active |
| CC(=O)c1cc2c(o1)C(=O)c1ccccc1C2=O | – | – | – | inhibition [6]: Active; Activity [7]: inactive; Activity [8]: Active; Activity [9]: Active; Activity [10]: Active; Activity [11]: inactive; Activity [12]: inactive; Activity [13]: Active; inhibition [14]: inactive; Activity [15]: Active; Activity [16]: inactive |
| O=C1C(Nc2ccc(N3CCOCC3)cc2)=CC(=O)c2ncncc21 | 2300 | 1500 | 800 | – |
| O=C1C(Nc2cccc(-c3ccccc3)c2)=CC(=O)c2ncncc21 | 5100 | 2400 | 2300 | – |
| O=C1C(Nc2ccc(C3CCCCC3)cc2)=CC(=O)c2ncncc21 | 500 | 1200 | 900 | – |
| CN1CCN(c2ccc(NC3C(=O)c4cncnc4C(=O)C3O)cc2)CC1 (configuration not stated) | – | – | – | Drug uptake [4]: Active |
